The source made the active and inactive calls. The calls are words filed in the database; no cut-off is given here.
Key:
K562 [1] = assay: Cytotoxicity against human K562 cells assessed as cell growth inhibition after 72 hrs by MTS assay; format: functional, cell-based; settings: K562, 72 h
[2] = Cytotoxicity against etoposide-resistant human K/VP.5 cells assessed as cell growth inhibition after 72 hrs by MTS assay; format: functional, cell-based; settings: K/VP.5, 72 h
How it was run: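 K/VP.5 cells are a K562-derived subline, 26-fold etoposide-resistant, with decreased topoisomerase IIα mRNA and protein. Cells were grown in suspension in αMEM with 10% fetal calf serum. Drugs were given from DMSO stocks, with final DMSO typically 0.4% or less. Read-out was MTS absorbance after 72 h. Typically nine concentrations were run in duplicate on two days. IC50 came from a four-parameter logistic fit.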

K562 [3] = assay: Relative resistance, ratio of IC50 for etoposide-resistant human K/VP.5 cells to IC50 for human K562 cells; format: functional
[4] = target: DNA topoisomerase 2-alpha (Homo sapiens) (UniProt P11388); assay: Inhibition of full-length human recombinant topoisomerase 2-alpha-mediated decatenation activity of kDNA by ethidium bromide based gel-assay
Sequence of DNA topoisomerase 2-alpha (Homo sapiens) (P11388 whole entry): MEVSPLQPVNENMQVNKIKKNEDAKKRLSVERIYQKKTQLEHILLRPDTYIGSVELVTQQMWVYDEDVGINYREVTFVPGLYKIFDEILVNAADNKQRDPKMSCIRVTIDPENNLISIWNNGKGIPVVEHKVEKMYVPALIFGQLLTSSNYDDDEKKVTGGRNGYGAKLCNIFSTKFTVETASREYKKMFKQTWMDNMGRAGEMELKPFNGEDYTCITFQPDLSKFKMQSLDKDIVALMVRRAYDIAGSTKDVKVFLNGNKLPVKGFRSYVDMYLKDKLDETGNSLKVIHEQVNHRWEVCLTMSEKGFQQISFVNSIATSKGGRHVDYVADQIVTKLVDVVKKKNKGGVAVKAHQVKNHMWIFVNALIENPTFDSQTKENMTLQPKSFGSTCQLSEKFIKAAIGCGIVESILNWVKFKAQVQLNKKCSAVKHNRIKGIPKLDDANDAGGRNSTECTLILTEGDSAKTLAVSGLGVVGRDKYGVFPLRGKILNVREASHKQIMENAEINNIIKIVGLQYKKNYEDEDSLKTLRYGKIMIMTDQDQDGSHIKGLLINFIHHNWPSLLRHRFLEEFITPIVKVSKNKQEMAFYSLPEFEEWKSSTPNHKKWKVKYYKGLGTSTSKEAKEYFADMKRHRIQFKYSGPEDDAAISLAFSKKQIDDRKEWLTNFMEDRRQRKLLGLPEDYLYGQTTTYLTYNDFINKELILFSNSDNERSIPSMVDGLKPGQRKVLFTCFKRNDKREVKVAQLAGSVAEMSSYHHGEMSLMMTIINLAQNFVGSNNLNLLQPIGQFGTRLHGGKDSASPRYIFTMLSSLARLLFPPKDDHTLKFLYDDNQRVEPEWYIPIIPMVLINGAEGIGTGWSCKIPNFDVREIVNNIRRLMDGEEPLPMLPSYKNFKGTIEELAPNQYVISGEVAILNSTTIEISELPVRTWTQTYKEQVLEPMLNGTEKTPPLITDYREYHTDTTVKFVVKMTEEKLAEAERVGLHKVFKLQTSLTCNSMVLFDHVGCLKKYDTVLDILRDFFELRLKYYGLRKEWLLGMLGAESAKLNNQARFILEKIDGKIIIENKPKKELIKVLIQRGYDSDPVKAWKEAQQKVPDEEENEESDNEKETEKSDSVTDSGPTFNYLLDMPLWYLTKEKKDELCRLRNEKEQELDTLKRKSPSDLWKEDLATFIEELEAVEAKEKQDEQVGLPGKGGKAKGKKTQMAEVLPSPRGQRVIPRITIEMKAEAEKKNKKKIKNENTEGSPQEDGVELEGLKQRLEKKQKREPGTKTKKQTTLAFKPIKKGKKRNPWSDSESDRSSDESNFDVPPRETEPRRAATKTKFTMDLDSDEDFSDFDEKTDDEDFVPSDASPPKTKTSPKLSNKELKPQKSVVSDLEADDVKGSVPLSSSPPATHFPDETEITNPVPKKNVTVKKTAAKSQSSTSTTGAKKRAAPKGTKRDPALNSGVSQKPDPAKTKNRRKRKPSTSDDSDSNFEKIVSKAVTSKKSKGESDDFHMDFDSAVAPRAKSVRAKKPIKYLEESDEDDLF

[5] = target: DNA topoisomerase 2-alpha (Homo sapiens) (UniProt P11388); assay: Inhibition of full-length human recombinant topoisomerase 2-alpha mediated relaxation and cleavage of supercoiled pBR322 plasmid DNA to linear DNA by ethidium bromide staining based gel electrophoresis assay
How it was run: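 Recombinant full-length human topoisomerase IIα with supercoiled pBR322 DNA at 37 °C. Components mixed on ice before drug addition. Complexes trapped with SDS; products run on ethidium bromide gels. Linear DNA identified against a HindIII-linearized marker; repeated on three days.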

CCRF-CEM = assay: Cytotoxicity against human CCRF-CEM cells assessed as cell growth at 10 uM; format: functional; settings: read-out: Activity
HL-60(TB) = assay: Cytotoxicity against human HL-60(TB) cells assessed as cell growth at 10 uM; format: functional; settings: read-out: Activity
K562 [6] = assay: Cytotoxicity against human K562 cells assessed as cell growth at 10 uM; format: functional; settings: read-out: Activity
MOLT-4 = assay: Cytotoxicity against human MOLT4 cells assessed as cell growth at 10 uM; format: functional; settings: read-out: Activity
RPMI-8226 = assay: Cytotoxicity against human RPMI8226 cells assessed as cell growth at 10 uM; format: functional; settings: read-out: Activity
SR = assay: Cytotoxicity against human SR cells assessed as cell growth at 10 uM; format: functional; settings: read-out: Activity
A549 = assay: Cytotoxicity against human A549/ATCC cells assessed as cell growth at 10 uM; format: functional; settings: read-out: Activity
HOP-62 = assay: Cytotoxicity against human HOP62 cells assessed as cell growth at 10 uM; format: functional; settings: read-out: Activity
HOP-92 = assay: Cytotoxicity against human HOP92 cells assessed as cell growth at 10 uM; format: functional; settings: read-out: Activity
NCI-H226 = assay: Cytotoxicity against human NCI-H226 cells assessed as cell growth at 10 uM; format: functional; settings: read-out: Activity
NCI-H23 = assay: Cytotoxicity against human NCI-H23 cells assessed as cell growth at 10 uM; format: functional; settings: read-out: Activity
NCI-H322M = assay: Cytotoxicity against human NCI-H322M cells assessed as cell growth at 10 uM; format: functional; settings: read-out: Activity
NCI-H460 = assay: Cytotoxicity against human NCI-H460 cells assessed as cell growth at 10 uM; format: functional; settings: read-out: Activity
COLO 205 = assay: Cytotoxicity against human COLO205 cells assessed as cell growth at 10 uM; format: functional; settings: read-out: Activity
HCC 2998 = assay: Cytotoxicity against human HCC2998 cells assessed as cell growth at 10 uM; format: functional; settings: read-out: Activity
HCT-116 = assay: Cytotoxicity against human HCT116 cells assessed as cell growth at 10 uM; format: functional; settings: read-out: Activity
HCT-15 = assay: Cytotoxicity against human HCT15 cells assessed as cell growth at 10 uM; format: functional; settings: read-out: Activity
HT-29 = assay: Cytotoxicity against human HT-29 cells assessed as cell growth at 10 uM; format: functional; settings: read-out: Activity
KM12 = assay: Cytotoxicity against human KM12 cells assessed as cell growth at 10 uM; format: functional; settings: read-out: Activity
SW-620 = assay: Cytotoxicity against human SW620 cells assessed as cell growth at 10 uM; format: functional; settings: read-out: Activity
SF-268 = assay: Cytotoxicity against human SF268 cells assessed as cell growth at 10 uM; format: functional; settings: read-out: Activity
SF-295 = assay: Cytotoxicity against human SF295 cells assessed as cell growth at 10 uM; format: functional; settings: read-out: Activity
SF-539 = assay: Cytotoxicity against human SF539 cells assessed as cell growth at 10 uM; format: functional; settings: read-out: Activity
SNB-19 = assay: Cytotoxicity against human SNB19 cells assessed as cell growth at 10 uM; format: functional; settings: read-out: Activity
SNB-75 = assay: Cytotoxicity against human SNB75 cells assessed as cell growth at 10 uM; format: functional; settings: read-out: Activity
U-251 = assay: Cytotoxicity against human U251 cells assessed as cell growth at 10 uM; format: functional; settings: read-out: Activity
Malme-3M = assay: Cytotoxicity against human MALME-3M cells assessed as cell growth at 10 uM; format: functional; settings: read-out: Activity
M14 = assay: Cytotoxicity against human M14 cells assessed as cell growth at 10 uM; format: functional; settings: read-out: Activity
MDA-MB-435 = assay: Cytotoxicity against human MDA-MB-435 cells assessed as cell growth at 10 uM; format: functional; settings: read-out: Activity
SK-MEL-2 = assay: Cytotoxicity against human SK-MEL-2 cells assessed as cell growth at 10 uM; format: functional; settings: read-out: Activity
SK-MEL-28 = assay: Cytotoxicity against human SK-MEL-28 cells assessed as cell growth at 10 uM; format: functional; settings: read-out: Activity
SK-MEL-5 = assay: Cytotoxicity against human SK-MEL-5 cells assessed as cell growth at 10 uM; format: functional; settings: read-out: Activity
UACC-257 = assay: Cytotoxicity against human UACC257 cells assessed as cell growth at 10 uM; format: functional; settings: read-out: Activity
UACC-62 = assay: Cytotoxicity against human UACC62 cells assessed as cell growth at 10 uM; format: functional; settings: read-out: Activity
IGROV-1 = assay: Cytotoxicity against human IGROV1 cells assessed as cell growth at 10 uM; format: functional; settings: read-out: Activity
OVCAR-3 = assay: Cytotoxicity against human OVCAR3 cells assessed as cell growth at 10 uM; format: functional; settings: read-out: Activity
OVCAR-4 = assay: Cytotoxicity against human OVCAR4 cells assessed as cell growth at 10 uM; format: functional; settings: read-out: Activity
OVCAR-5 = assay: Cytotoxicity against human OVCAR5 cells assessed as cell growth at 10 uM; format: functional; settings: read-out: Activity
OVCAR-8 = assay: Cytotoxicity against human OVCAR8 cells assessed as cell growth at 10 uM; format: functional; settings: read-out: Activity
[7] = Cytotoxicity against human NCI-ADR-RES cells assessed as cell growth at 10 uM; format: functional; settings: read-out: Activity
SK-OV-3 = assay: Cytotoxicity against human SKOV3 cells assessed as cell growth at 10 uM; format: functional; settings: read-out: Activity
786-0 = assay: Cytotoxicity against human 786-0 cells assessed as cell growth at 10 uM; format: functional; settings: read-out: Activity
A498 = assay: Cytotoxicity against human A498 cells assessed as cell growth at 10 uM; format: functional; settings: read-out: Activity
ACHN = assay: Cytotoxicity against human ACHN cells assessed as cell growth at 10 uM; format: functional; settings: read-out: Activity
CAKI-1 = assay: Cytotoxicity against human Caki1 cells assessed as cell growth at 10 uM; format: functional; settings: read-out: Activity
RXF 393 = assay: Cytotoxicity against human RXF393 cells assessed as cell growth at 10 uM; format: functional; settings: read-out: Activity
SN12C = assay: Cytotoxicity against human SN12C cells assessed as cell growth at 10 uM; format: functional; settings: read-out: Activity
TK-10 = assay: Cytotoxicity against human TK10 cells assessed as cell growth at 10 uM; format: functional; settings: read-out: Activity
UO-31 = assay: Cytotoxicity against human UO31 cells assessed as cell growth at 10 uM; format: functional; settings: read-out: Activity
PC-3 = assay: Cytotoxicity against human PC3 cells assessed as cell growth at 10 uM; format: functional; settings: read-out: Activity
DU-145 = assay: Cytotoxicity against human DU145 cells assessed as cell growth at 10 uM; format: functional; settings: read-out: Activity
MCF7 = assay: Cytotoxicity against human MCF7 cells assessed as cell growth at 10 uM; format: functional; settings: read-out: Activity
MDA-MB-231 = assay: Cytotoxicity against human MDA-MB-231/ATCC cells assessed as cell growth at 10 uM; format: functional; settings: read-out: Activity
[8] = Cytotoxicity against human Hs578T cells assessed as cell growth at 10 uM; format: functional; settings: Hs-578T, read-out: Activity
BT-549 = assay: Cytotoxicity against human BT549 cells assessed as cell growth at 10 uM; format: functional; settings: read-out: Activity
T47D = assay: Cytotoxicity against human T47D cells assessed as cell growth at 10 uM; format: functional; settings: read-out: Activity
MDA-MB-468 = assay: Cytotoxicity against human MDA-MB-468 cells assessed as cell growth at 10 uM; format: functional; settings: read-out: Activity

COc1cc([C@@H]2c3cc4c(cc3[C@@H](NC(=O)CN3CCN(CCCN5CCN(CC(=O)N[C@@H]6c7cc8c(cc7[C@@H](c7cc(OC)c(O)c(OC)c7)[C@H]7C(=O)OC[C@@H]76)OCO8)CC5)CC3)[C@H]3COC(=O)[C@H]23)OCO4)cc(OC)c1O
IC50 (K562 [1]): 0.525 µM
IC50 [2]: 7.5 µM
Ratio IC50 (K562 [3]): 14.2
inhibition [4]: Active
Effect on topoisomerase 2-alpha DNA cleavage (qualitative) [5]: Dose-dependent effect
growth at 10 µM (CCRF-CEM): 12.8%
growth at 10 µM (HL-60(TB)): 26.7%
growth at 10 µM (K562 [6]): 61.9%
growth at 10 µM (MOLT-4): 10.9%
growth at 10 µM (RPMI-8226): 63.4%
growth at 10 µM (SR): 15.2%
growth at 10 µM (A549): 47%
growth at 10 µM (HOP-62): 75.9%
growth at 10 µM (HOP-92): 65.7%
growth at 10 µM (NCI-H226): 86%
growth at 10 µM (NCI-H23): 84.2%
growth at 10 µM (NCI-H322M): 104%
growth at 10 µM (NCI-H460): 24.3%
growth at 10 µM (COLO 205): 53.9%
growth at 10 µM (HCC 2998): 97.8%
growth at 10 µM (HCT-116): 64.6%
growth at 10 µM (HCT-15): 98.6%
growth at 10 µM (HT-29): 89.5%
growth at 10 µM (KM12): 87.9%
growth at 10 µM (SW-620): 54.9%
growth at 10 µM (SF-268): 69.6%
growth at 10 µM (SF-295): 94.5%
growth at 10 µM (SF-539): 77.8%
growth at 10 µM (SNB-19): 59.3%
growth at 10 µM (SNB-75): 66.8%
growth at 10 µM (U-251): 45.1%
growth at 10 µM (Malme-3M): 68.1%
growth at 10 µM (M14): 95.4%
growth at 10 µM (MDA-MB-435): 88.6%
growth at 10 µM (SK-MEL-2): 101%
growth at 10 µM (SK-MEL-28): 85.9%
growth at 10 µM (SK-MEL-5): 77.6%
growth at 10 µM (UACC-257): 79.7%
growth at 10 µM (UACC-62): 56.4%
growth at 10 µM (IGROV-1): 71.8%
growth at 10 µM (OVCAR-3): 98.2%
growth at 10 µM (OVCAR-4): 95.6%
growth at 10 µM (OVCAR-5): 102%
growth at 10 µM (OVCAR-8): 95.5%
growth at 10 µM [7]: 103%
growth at 10 µM (SK-OV-3): 96.7%
growth at 10 µM (786-0): 95.9%
growth at 10 µM (A498): 65%
growth at 10 µM (ACHN): 92.5%
growth at 10 µM (CAKI-1): 97%
growth at 10 µM (RXF 393): 90.2%
growth at 10 µM (SN12C): 57.8%
growth at 10 µM (TK-10): 88.7%
growth at 10 µM (UO-31): 93.1%
growth at 10 µM (PC-3): 79.8%
growth at 10 µM (DU-145): 83.5%
growth at 10 µM (MCF7): 26%
growth at 10 µM (MDA-MB-231): 93.9%
growth at 10 µM [8]: 95.2%
growth at 10 µM (BT-549): 69.6%
growth at 10 µM (T47D): 56.9%
growth at 10 µM (MDA-MB-468): 93.8%

Reference: ChEMBL document CHEMBL3588757, “Structure-based design, synthesis and biological testing of piperazine-linked bis-epipodophyllotoxin etoposide analogs” (Bioorg Med Chem, 2015)
